# Results from ChEMBL document CHEMBL1137100, “Design, synthesis, and antiviral activity of certain 3-substituted 2,5,6-trichloroindole nucleosides” (J Med Chem, 2004).
# Legend:
# Human alphaherpesvirus 1 = test: Inhibitory concentration required against herpes simplex virus type-1 (HSV-1) expressed in BSC-1 cells was determined by ELISA assay; format: functional, organism-based; conditions: Human alphaherpesvirus 1, BSC-1
# Summary of the method: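 HSV-1 KOS strain. BSC-1 cells, 10 000 per well in MEM(E) with 10% calf serum, incubated overnight at 37 °C, then drug plus virus at 100 pfu/well, quadruplicate wells, 3 days at 37 °C. Detection with HRP-conjugated rabbit anti-HSV-1 antibody and TMB substrate, stopped with H₂SO₄ after 15 min, absorbance at 450 and 570 nm. IC50 by regression vs log10 concentration; acyclovir as positive control.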
# Human betaherpesvirus 5 = test: Inhibitory concentration required against human cytomegalovirus (HCMV) expressed in HFF cells was determined by plaque reduction assay; format: functional, organism-based; conditions: Human betaherpesvirus 5, HFF
# Summary of the method: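 HCMV Towne strain, isolate P₀. HFF monolayers infected with about 100 pfu per cm²; after adsorption, compound (diluted from 10 mg/mL DMSO stock) added at four to eight concentrations in duplicate wells. Incubated 7–10 days at 37 °C, fixed and stained with crystal violet, plaques counted microscopically. IC50 from regression of % plaque reduction vs log10 concentration; ganciclovir as positive control.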
# HFF = test: Cytotoxicity produced in stationary HFF cells was determined by microscopic inspection of uninfected cells; format: functional, cell-based; conditions: Homo sapiens
# Summary of the method: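 Uninfected stationary HFF cells inspected microscopically for cytotoxicity, scored at the time of HCMV plaque enumeration (7–10 days at 37 °C), duplicate wells. Compounds from 10 mg/mL DMSO stocks diluted in growth medium. IC50 from linear regression of % inhibition vs log10 concentration.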
# [1] = Cytotoxicity against KB cells was determined by crystal violet staining and spectrophotometric quantitation of dye eluted from stained cells; format: functional, cell-based
# Summary of the method: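 KB cells seeded at 3000–5000 per well, incubated overnight at 37 °C, then exposed to compound at six to eight concentrations for 48 h at 37 °C in CO₂ (two population doublings). Fixed with 95% ethanol, stained with 0.1% crystal violet, dye eluted with acidified ethanol, read at 570 nm. IC50 by linear regression of % inhibition vs log10 concentration.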
Compound,IC50 (Human alphaherpesvirus 1),IC50 (Human betaherpesvirus 5),IC50 (HFF),IC50 [1]
"O=Cc1c(Cl)n(C2O[C@H](CO)[C@@H](O)C2O)c2cc(Cl)c(Cl)cc12 (single isomer, unassigned)",40 µM,0.23 µM,45 µM,45 µM
"CCC(=O)OC[C@H]1OC(n2c(Cl)c(C=O)c3cc(Cl)c(Cl)cc32)C(O)[C@@H]1O (single isomer, unassigned)",10 µM,0.22 µM,32 µM,50 µM
"OC[C@H]1O[C@@H](n2c(Br)nc3cc(Cl)c(Cl)cc32)C(O)[C@@H]1O (single isomer, unassigned)",130 µM,0.7 µM,,> 100 µM
"N#Cc1c(Cl)n(C2O[C@H](CO)[C@@H](O)C2O)c2cc(Cl)c(Cl)cc12 (single isomer, unassigned)",15 µM,0.55 µM,32 µM,65 µM
"CC(=O)c1c(Cl)n(C2O[C@H](CO)[C@@H](O)C2O)c2cc(Cl)c(Cl)cc12 (single isomer, unassigned)",20 µM,0.31 µM,> 100 µM,50 µM
CC(=O)OC[C@H]1OC(n2c(Br)c(C=O)c3cc(Cl)c(Cl)cc32)[C@H](O)[C@@H]1O (some centres not stated),15 µM,0.32 µM,32 µM,40 µM
"O=Cc1c(Br)n(C2O[C@H](CO)[C@@H](O)C2O)c2cc(Cl)c(Cl)cc12 (single isomer, unassigned)",20 µM,0.32 µM,32 µM,50 µM
"OC[C@H]1O[C@@H](n2c(Cl)nc3cc(Cl)c(Cl)cc32)C(O)[C@@H]1O (single isomer, unassigned)",,2.9 µM,,210 µM
"OC[C@H]1OC(n2c(Cl)c(I)c3cc(Cl)c(Cl)cc32)C(O)[C@@H]1O (single isomer, unassigned)",20 µM,12 µM,32 µM,65 µM
"OC[C@H]1OC(n2c(Cl)c(-c3ccsc3)c3cc(Cl)c(Cl)cc32)C(O)[C@@H]1O (single isomer, unassigned)",45 µM,31 µM,> 100 µM,60 µM
CC(=O)OC[C@H]1OC(n2c(Cl)c(C=O)c3cc(Cl)c(Cl)cc32)[C@H](O)[C@@H]1O (some centres not stated),20 µM,< 0.1 µM,32 µM,35 µM
Nc1nc2c(ncn2COC(CO)CO)c(=O)[nH]1 [GANCICLOVIR],,,> 100 µM,> 100 µM
"O=CCc1c(Cl)n(C2O[C@H](CO)[C@@H](O)C2O)c2cc(Cl)c(Cl)cc12 (single isomer, unassigned)",> 100 µM,4 µM,> 100 µM,70 µM
"COC(=O)OC[C@H]1OC(n2c(Cl)c(C=O)c3cc(Cl)c(Cl)cc32)C(O)[C@@H]1O (single isomer, unassigned)",15 µM,0.2 µM,32 µM,50 µM
"O=C(c1c(Cl)n(C2O[C@H](CO)[C@@H](O)C2O)c2cc(Cl)c(Cl)cc12)C(F)(F)F (single isomer, unassigned)",15 µM,6.2 µM,32 µM,20 µM
"CC(=O)OC[C@H]1OC(n2c(Cl)c(C(C)=O)c3cc(Cl)c(Cl)cc32)C(O)[C@@H]1O (single isomer, unassigned)",20 µM,0.3 µM,32 µM,40 µM
"CC(=O)OC[C@H]1OC(n2c(Cl)c(C#N)c3cc(Cl)c(Cl)cc32)C(O)[C@@H]1O (single isomer, unassigned)",50 µM,2.5 µM,32 µM,70 µM
"CCCC(=O)OC[C@H]1OC(n2c(Cl)c(C=O)c3cc(Cl)c(Cl)cc32)C(O)[C@@H]1O (single isomer, unassigned)",9 µM,0.25 µM,32 µM,40 µM
"OC[C@H]1OC(n2c(Cl)c(-c3ccco3)c3cc(Cl)c(Cl)cc32)C(O)[C@@H]1O (single isomer, unassigned)",50 µM,42 µM,32 µM,80 µM
"CCC(=O)c1c(Cl)n(C2O[C@H](CO)[C@@H](O)C2O)c2cc(Cl)c(Cl)cc12 (single isomer, unassigned)",20 µM,2.5 µM,> 100 µM,100 µM
"Cc1c(Cl)n(C2O[C@H](CO)[C@@H](O)C2O)c2cc(Cl)c(Cl)cc12 (single isomer, unassigned)",70 µM,32 µM,32 µM,> 100 µM
"CCC(=O)c1c(Cl)n(C2O[C@H](COC(C)=O)[C@@H](O)C2O)c2cc(Cl)c(Cl)cc12 (single isomer, unassigned)",15 µM,3.2 µM,> 100 µM,100 µM
"OC[C@H]1OC(n2c(Cl)c(Cl)c3cc(Cl)c(Cl)cc32)C(O)[C@@H]1O (single isomer, unassigned)",45 µM,38 µM,32 µM,80 µM
